These results are taken from ChEMBL document CHEMBL1764975, “A new DNA gyrase inhibitor subclass of the cyclothialidine family based on a bicyclic dilactam-lactone scaffold. Synthesis and antibacterial properties” (J Med Chem, 2011).

Values after ≈ are worked out from the molar mass of the structure shown.

Data set [1] has as its system Staphylococcus aureus. Put plainly: (§1) Antimicrobial activity against Staphylococcus aureus Smith after 18 hrs by agar dilution method. The format is functional. The essentials: (§2)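 Agar dilution on Mueller-Hinton medium, inoculum 10⁴ CFU/spot; MIC is the minimum inhibitory concentration against the named strain.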
Data set [2] has as its system Stenotrophomonas maltophilia. Description: Antimicrobial activity against Xanthomonas maltophilia IAC 739 after 18 hrs by agar dilution method. It is filed as functional. The conditions noted are these: IAC 739, 18 h. The essentials:
as §2

The subject of data set [3] is Staphylococcus aureus. Description: Antimicrobial activity against Staphylococcus aureus ATCC 25923 after 18 hrs by agar dilution method. It is filed as functional. The conditions noted are these: ATCC 25923, 18 h. The procedure, abridged:
as §2

In another data set the test system is Streptococcus pyogenes. Description: Antimicrobial activity against Streptococcus pyogenes b15 after 18 hrs by agar dilution method. It is filed as functional. The note with it: b15, 18 h. The essentials:
as §2

Data set [4] in a line: Octanol-water partition coefficient, log D of the compound at pH 7.4 by shake-flask method. The format is physicochemical. The procedure, abridged:
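Octanol/water partition measured by shake-flask at pH 7.4.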

In data set [5] the test system is Enterococcus faecalis. Description: Antimicrobial activity against Enterococcus faecalis 6 after 18 hrs by agar dilution method. The note with it: Enterococcus faecalis, 6, 18 h.
The subject of data set [6] is Staphylococcus aureus. Put plainly: Antimicrobial activity against Staphylococcus aureus Smith infected in iv dosed septicaemia Swiss albino mouse model after 4 days. The format is functional. The note with it: 96 h. The essentials:
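Septicaemia model in mice infected with S. aureus Smith, compound given iv. In experiments with 0-1 survivors among 5-10 control mice, ED₅₀ (mg/kg) taken as lowest dose giving 3-5 survivors out of 5 infected mice.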

The test system of data set [7] is Staphylococcus aureus. Put plainly: Plasma shift, ratio of MIC for Staphylococcus aureus Smith in presence of mouse plasma to MIC for Staphylococcus aureus Smith in absence of mouse plasma. The format is functional. The essentials:
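Agar dilution MICs against S. aureus Smith were run on BHI agar mixed 1:1 with mouse plasma and on plain BHI agar. The plasma shift is the MIC with plasma divided by the MIC on BHI agar alone.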

Data set [8] concerns Staphylococcus epidermidis. Put plainly: Antimicrobial activity against Staphylococcus epidermidis 16/2 after 18 hrs by agar dilution method. The format is functional. The conditions noted are these: 16/2, 18 h. The essentials:
as §2

In data set [9] the test system is Escherichia coli. Put plainly: Antimicrobial activity against Escherichia coli 25922 after 18 hrs by agar dilution method. It is filed as functional. The note with it: Escherichia coli, 25922, 18 h. The essentials:
as §2

Data set [10] deals with Escherichia coli. Description: Inhibition of Escherichia coli DNA gyrase A2B2 complex after 30 mins by supercoiling assay.
Data set [11] concerns Staphylococcus aureus. Described as §1. The format is functional. The essentials: as §2
The source holds these as a separate data set.

For a further data set, the system named is Haemophilus influenzae. Put plainly: Antimicrobial activity against multidrug-resistant Haemophilus influenzae after 18 hrs by agar dilution method. It is filed as functional. The procedure, abridged: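 Agar dilution on Haemophilus test medium, inoculum 10⁵ CFU/spot, against 21 multiresistant H. influenzae strains. MIC_50/90 in μg/mL taken as the minimum concentration inhibiting at least 50% or 90% of the strains.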

The next data set concerns Moraxella catarrhalis. Description: Antimicrobial activity against multidrug-resistant Moraxella catarrhalis after 18 hrs by agar dilution method. The format is functional. The essentials:
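Agar dilution on Mueller-Hinton agar supplemented with sheep blood (5% v/v), inoculum 10⁵ CFU/spot, against 20 multiresistant M. catarrhalis strains. MIC_50/90 in μg/mL taken as the minimum concentration inhibiting at least 50% or 90% of the strains.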

The subject of data set [12] is Staphylococcus aureus. Description: Antimicrobial activity against multidrug-resistant Staphylococcus aureus after 18 hrs by agar dilution method. The format is functional. The procedure, abridged: (§3)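 Agar dilution on Mueller-Hinton agar, inoculum 10⁴ CFU/spot, against panels of multiresistant clinical strains (S. aureus 11, E. faecalis 16, E. faecium 23). MIC_50/90 in μg/mL taken as the minimum concentration inhibiting at least 50% or 90% of the strains tested.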

The subject of another data set is Enterococcus faecium. Description: Antimicrobial activity against multidrug-resistant Enterococcus faecium after 18 hrs by agar dilution method. The format is functional. The essentials: as §3
For data set [13], the system named is Enterococcus faecalis. Description: Antimicrobial activity against multidrug-resistant Enterococcus faecalis after 18 hrs by agar dilution method. The format is functional. The essentials:
as §3

A further data set relates to Streptococcus pneumoniae. Description: Antimicrobial activity against multidrug-resistant Streptococcus pneumoniae after 18 hrs by agar dilution method. It is filed as functional. The essentials:
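Agar dilution on IsoSensitest agar supplemented with sheep blood (5% v/v), inoculum 10⁴ CFU/spot, against 21 multiresistant S. pneumoniae strains. MIC_50/90 in μg/mL taken as the minimum concentration inhibiting at least 50% or 90% of the strains.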

Regarding `COc1cc(O)c2c(c1Br)C(=O)OCCCCC(=O)N[C@H](c1nc(C)no1)CSC2`, the minimum inhibitory concentration (MIC) in the data set with Staphylococcus aureus [1] is 0.12 µg/mL (≈ 0.24 µM); in data set [2], 2 µg/mL (≈ 4 µM); in the data set with Staphylococcus aureus [3] it was < 0.12 µg/mL; in the data set with Streptococcus pyogenes it was < 0.12 µg/mL; with Enterococcus faecalis [5] it was 0.12 µg/mL (≈ 0.24 µM); in data set [8], < 0.12 µg/mL. The MIC against Escherichia coli [9] is 64 µg/mL (≈ 128 µM); in the data set on Staphylococcus aureus [11] it was < 0.12 µg/mL. In [4], this compound gave a logD of 2.18. For the same compound, it took a dose of 25 mg/kg to reach the 50% effect level in the data set on Staphylococcus aureus [6] (ED50). For the same compound, the Ratio in the data set with Staphylococcus aureus [7] is on record as 4. The compound further came in with an MNEC in the data set with Escherichia coli [10] of 0.005 µg/mL.
As to `COc1cc(O)c2c(c1C)C(=O)O[C@H](CO)CCC/C(S)=N/[C@H](c1nc(C)no1)CSC2`, in the data set on Staphylococcus aureus [1], the lowest concentration to inhibit growth (MIC) was 0.5 µg/mL (≈ 1.04 µM). Moreover, the MIC50 with Haemophilus influenzae is 8 µg/mL (≈ 16.6 µM); in the data set on Moraxella catarrhalis it was 2 µg/mL (≈ 4.15 µM); against Staphylococcus aureus [12], 1 µg/mL (≈ 2.08 µM); against Enterococcus faecium, 1 µg/mL (≈ 2.08 µM); against Enterococcus faecalis [13], 1 µg/mL (≈ 2.08 µM); in the data set on Streptococcus pneumoniae, 2 µg/mL (≈ 4.15 µM). In addition, the MIC90 stood at 8 µg/mL (≈ 16.6 µM) in the data set with Haemophilus influenzae; 2 µg/mL (≈ 4.15 µM) against Moraxella catarrhalis; 1 µg/mL (≈ 2.08 µM) in the data set on Staphylococcus aureus [12]; 2 µg/mL (≈ 4.15 µM) against Enterococcus faecium; 1 µg/mL (≈ 2.08 µM) against Enterococcus faecalis [13]; 4 µg/mL (≈ 8.31 µM) against Streptococcus pneumoniae. Also, the 50% effect level in the data set with Staphylococcus aureus [6] (ED50) was put at a dose of 12.5 mg/kg. The MNEC in the data set with Escherichia coli [10] turned out to be 0.005 µg/mL.
Turning to `COc1cc(O)c2c(c1C)C(=O)OCCCCC(=O)N[C@H](c1nc(C)no1)CSC2`, the MIC against Staphylococcus aureus [1] worked out at 0.25 µg/mL (≈ 0.574 µM); in [2], 4 µg/mL (≈ 9.18 µM); against Staphylococcus aureus [3], 0.5 µg/mL (≈ 1.15 µM); with Streptococcus pyogenes it was 1 µg/mL (≈ 2.3 µM); in the data set with Enterococcus faecalis [5], 0.5 µg/mL (≈ 1.15 µM); in [8] it was 0.12 µg/mL (≈ 0.276 µM). Also, the minimal inhibitory concentration (MIC) in the data set with Escherichia coli [9] was > 64 µg/mL; against Staphylococcus aureus [11] it was 0.25 µg/mL (≈ 0.574 µM). In addition, the logD in [4] is 1.99. Besides, the ED50 in the data set with Staphylococcus aureus [6] is > 25 mg/kg. Further, the Ratio with Staphylococcus aureus [7] turned out to be 2. In the data set on Escherichia coli [10], the MNEC is 0.01 µg/mL.
In the case of `COc1cc(O)c2c(c1Br)C(=O)OCC(=O)NCC(=O)N[C@H](c1nc(C)no1)CSC2`, the MIC in the data set with Staphylococcus aureus [1] is 1 µg/mL (≈ 1.94 µM); in data set [2], > 64 µg/mL; with Staphylococcus aureus [3] it was 4 µg/mL (≈ 7.76 µM); against Streptococcus pyogenes, < 0.12 µg/mL; in the data set on Enterococcus faecalis [5], 0.5 µg/mL (≈ 0.97 µM); in data set [8], < 0.12 µg/mL. The MIC with Escherichia coli [9] is > 64 µg/mL; with Staphylococcus aureus [11], 1 µg/mL (≈ 1.94 µM). The compound also returned a logD in data set [4] of 1.4. Further, the MIC50 came out at 1 µg/mL (≈ 1.94 µM) in the data set with Haemophilus influenzae; 1 µg/mL (≈ 1.94 µM) against Moraxella catarrhalis; 4 µg/mL (≈ 7.76 µM) with Staphylococcus aureus [12]; 0.5 µg/mL (≈ 0.97 µM) against Enterococcus faecium; 0.25 µg/mL (≈ 0.485 µM) in the data set on Enterococcus faecalis [13]; 0.5 µg/mL (≈ 0.97 µM) in the data set on Streptococcus pneumoniae. For the same compound, the MIC90 with Haemophilus influenzae was 4 µg/mL (≈ 7.76 µM); against Moraxella catarrhalis it was 2 µg/mL (≈ 3.88 µM); in the data set on Staphylococcus aureus [12], 4 µg/mL (≈ 7.76 µM); with Enterococcus faecium it was 0.5 µg/mL (≈ 0.97 µM); in the data set on Enterococcus faecalis [13] it was 0.5 µg/mL (≈ 0.97 µM); with Streptococcus pneumoniae, 2 µg/mL (≈ 3.88 µM). For the same compound, the 50% effect level with Staphylococcus aureus [6] (ED50) was put at a dose of 3 mg/kg. Besides, the Ratio with Staphylococcus aureus [7] worked out at 2. In the data set on Escherichia coli [10], this compound showed an MNEC of 0.02 µg/mL.
`COc1cc(O)c2c(c1Br)C(=O)OCC(=O)NCC(=S)N[C@H](c1nc(C)no1)CSC2`: the minimal inhibitory concentration (MIC) was 0.12 µg/mL (≈ 0.226 µM) in the data set with Staphylococcus aureus [1]; 0.25 µg/mL (≈ 0.47 µM) in data set [2]; 0.25 µg/mL (≈ 0.47 µM) against Staphylococcus aureus [3]; 0.12 µg/mL (≈ 0.226 µM) in the data set on Streptococcus pyogenes; < 0.12 µg/mL with Enterococcus faecalis [5]; < 0.12 µg/mL in data set [8]. Moreover, the MIC in the data set on Escherichia coli [9] was > 64 µg/mL; in the data set with Staphylococcus aureus [11], < 0.12 µg/mL. The compound further came in with a logD in data set [4] of 2.61. The compound further had an ED50 with Staphylococcus aureus [6] of 12.5 mg/kg. Moreover, in the data set with Escherichia coli [10], the MNEC came to 0.05 µg/mL.
Turning to `COc1cc(O)c2c(c1C)C(=O)OCC(=O)NCC(=S)N[C@H](c1nc(C)no1)CSC2`, the minimal inhibitory concentration (MIC) in the data set on Staphylococcus aureus [1] is 0.5 µg/mL (≈ 1.07 µM); in data set [2] it was 4 µg/mL (≈ 8.57 µM); against Staphylococcus aureus [3], 1 µg/mL (≈ 2.14 µM); with Enterococcus faecalis [5], 0.5 µg/mL (≈ 1.07 µM); in data set [8], < 0.12 µg/mL; with Escherichia coli [9] it was > 64 µg/mL. The compound also yielded an MIC against Staphylococcus aureus [11] of 0.5 µg/mL (≈ 1.07 µM). Further, the logD in data set [4] amounted to 2.32. Besides, the 50% effective dose (ED50) in the data set with Staphylococcus aureus [6] came to 25 mg/kg. The same compound registered an MNEC in the data set with Escherichia coli [10] of 0.001 µg/mL.
